Experimental data gathered from unrelated publications.
Lines come from different studies, so protocols differ.
Target: Delta-type opioid receptor (Oprd1, Rattus norvegicus, UniProt P33533)
Notes: cell membranes

Compound | read-out | action | method | endpoint | value
NC(N)=Nc1ccc2[nH]c3c(c2c1)C[C@@]1(O)[C@H]2Cc4ccc(O)c5c4[C@@]1(CCN2CC1CC1)[C@H]3O5 | ligand displacement |  | radioligand | Ki | 2.86 nM
Cc1cc(O)cc(C)c1C[C@H](N)C(=O)N1CCc2ccc(Cc3ccccc3N)cc2C1 | ligand displacement |  | radioligand | Ki | 9 nM
Cc1cc(O)cc(C)c1C[C@H](C)C(=O)N[C@@H]1C/C=C\CC[C@@H](C(N)=O)NC(=O)[C@H](Cc2ccccc2)NC(=O)[C@H](Cc2ccccc2)NC1=O | ligand displacement |  | radioligand | Ki | 7.67 nM
Cc1cc(O)cc(C)c1C[C@H](N)C(=O)N[C@H](CCCNC(=N)N)C(=O)N[C@@H](Cc1c(C)cccc1C(C)C)C(=O)N[C@@H](CCCCN)C(N)=O | ligand displacement |  | radioligand | Ki | 77.1 nM
Cc1cccc(Cc2ccc3c(c2)CN(C(=O)[C@@H](N)Cc2c(C)cc(O)cc2C)CC3)c1 | ligand displacement |  | radioligand | Ki | 3 nM
Cc1cc(O)cc(C)c1C[C@H](N)C(=O)N[C@@H]1CCN(S(C)(=O)=O)c2ccc(CN3CCc4ccccc4C3)cc21 | GTPγS binding | antagonist |  | Kb | 0.85 nM
Cc1cccc(C)c1C[C@H](NC(=O)[C@@H](CCCNC(=N)N)NC(=O)[C@@H](N)Cc1c(C)cc(O)cc1C)C(=O)N[C@@H](CCCCN)C(N)=O | ligand displacement |  | radioligand | Ki | 105 nM
Cc1cc(O)cc(C)c1C[C@H](N)C(=O)N[C@@H]1CCN(C(=O)c2ccccc2)c2ccc(Cc3ccc4ccccc4c3)cc21 | GTPγS binding | antagonist |  | Kb | 15 nM
Cc1cc(O)cc(C)c1C[C@H](N)C(=O)N1CCc2ccc(Cc3cccc([N+](=O)[O-])c3)cc2C1 | ligand displacement |  | radioligand | Ki | 2.5 nM
N=C(N)NCCC[C@H]1NC(=O)[C@H](Cc2ccc(O)cc2)NC(=O)[C@H](CCCCN)NC(=O)[C@H](Cc2ccccc2)NC1=O | ligand displacement |  | radioligand | Ki | 64 nM
Cc1cc(O)cc(C)c1C[C@H](C)C(=O)N[C@@H]1CCCCC[C@@H](C(N)=O)NC(=O)[C@H](Cc2ccccc2)NC(=O)[C@H](Cc2ccccc2)NC1=O | ligand displacement |  | radioligand | Ki | 18.7 nM
Cc1cc(O)cc(C)c1C[C@H](N)C(=O)N1CCc2ccc(Cc3cccc(N)c3)cc2C1 | ligand displacement |  | radioligand | Ki | 5.5 nM
Cc1cc(C)c(C[C@H](NC(=O)[C@@H](CCCNC(=N)N)NC(=O)[C@@H](N)Cc2c(C)cc(O)cc2C)C(=O)N[C@@H](CCCCN)C(N)=O)c(C)c1 | ligand displacement |  | radioligand | Ki | 329 nM
